Laboratory results reported in ChEMBL document CHEMBL4765399, “Design, synthesis, and biological evaluation of 5-((8-methoxy-2-methylquinolin-4-yl)amino)-1H-indole-2-carbohydrazide derivatives as novel Nur77 modulators” (Eur J Med Chem, 2020).
Activity calls are given as the source filed them. The rule behind the calls is not given here.

Key:
[1] = tested on: HepG2; assay: Antitumor activity against human HepG2 cells xenografted in BALB/c mouse assessed as sparser and vacuolated cells in tumor tissue at 10 to 20 mg/kg/day, ip for 15 days by hematoxylin and eosin staining based microscopic analysis; type: functional, organism-based; conditions: dose 10-20 mg/kg/day, time 15.0 day
Outline: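 H&E staining of 4% paraformaldehyde-fixed, paraffin-embedded 5 μm tumor slices from the HepG2 flank xenograft (male Balb/c nude mice, 10 or 20 mg/kg i.p. daily for 15 days, versus vehicle). Examined by light microscopy at 200, 400 and 1000×.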

[2] = tested on: HepG2; assay: Antitumor activity against human HepG2 cells xenografted in BALB/c mouse assessed as induction of autophagy by measuring increase in LC3-II level in tumor tissue at 10 to 20 mg/kg/day, ip administered for 15 days by immunohistochemical analysis; type: functional, organism-based; conditions: dose 10-20 mg/kg/day, time 15.0 day
Outline: (§1)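 HepG2 cells (5×10^6) injected subcutaneously into flanks of 4-week-old male Balb/c nude mice. At about 100 mm³, 15 mice were randomized to vehicle, 10 or 20 mg/kg i.p. once daily for 15 days. Tumors were then excised for immunostaining of paraffin sections (5 μm) or for western blot.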

[3] = tested on: HepG2; assay: Induction of apoptosis in human HepG2 cells assessed as necrotic cells at 2 uM incubated for 12 hrs by Annexin V-FITC/PI staining based flow cytometry (reference value: 0.068 to 0.23%); type: functional
[4] = tested on: HepG2; assay: Induction of autophagy in human HepG2 cells assessed as increase in LC3-II expression at 2 uM measured after 4 to 6 hrs by Western blot analysis; type: functional, cell-based; conditions: time 4-6 hrs
Outline: (§2)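 HepG2 exposed to 2.0 µM over a time course; Nur77, Bip, p-EIF2a, TRB3 and LC3 levels followed by Western blot of RIPA lysates.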

[5] = tested on: SMMC-7721; assay: Induction of apoptosis in human SMMC-7721 cells assessed as increase in cleaved PARP level at 0.5 to 2 uM incubated for 12 hrs by Western blot analysis; type: functional, cell-based; conditions: dose 0.5-2 µM
Outline: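 QGY-7703 (RPMI 1640, 10% FBS) and SMMC-7721 (DMEM) cells at 37 °C, 5% CO2, treated with graded concentrations for 12 h. RIPA lysates (40-80 µg protein) run on SDS-PAGE, transferred to nitrocellulose, immunoblotted for cleaved PARP; chemiluminescence read-out.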

[6] = tested on: HepG2; assay: Induction of endoplasmic reticulum stress in human HepG2 cells assessed as increase in PDI protein expression at 2 uM incubated for 6 hrs by confocal microsocopic analysis; type: functional, cell-based
Outline: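 HepG2, or HepG2 plus shNur77 HepG2, treated with 2.0 µM for 6 h, fixed in 4% paraformaldehyde 20 min, permeabilised 0.1% Triton X-100, blocked in 5% BSA, stained with PDI antibody and imaged by confocal fluorescence microscopy.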

[7] = tested on: HepG2; assay: Antitumor activity against human HepG2 cells xenografted in BALB/c mouse assessed as induction of autophagy by measuring increase in Beclin1 level in tumor tissue at 10 to 20 mg/kg/day, ip administered for 15 days by immunohistochemical analysis; type: functional, organism-based; conditions: dose 10-20 mg/kg/day, time 15.0 day; outline: as §1
[8] = tested on: L02; assay: Cytotoxicity against human L02 cells assessed as reduction in cell viability incubated for 48 hrs by MTT assay; type: cell-based; conditions: L02, 48 h
Outline: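 MTT assay after 48 h exposure at six concentrations, range chosen by cytotoxicity. Inhibition = (ODcontrol − ODtest)/ODcontrol × 100%; IC50 is the concentration halving OD versus untreated cells. Means ± SD of three independent determinations. HepG2 and SMMC-7721 grown in DMEM, QGY-7703 and LO2 in RPMI 1640, with 10% FBS at 37 °C.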

[9] = tested on: HepG2; assay: Induction of apoptosis in human HepG2 cells assessed as early apoptotic cells at 2 uM incubated for 12 hrs by Annexin V-FITC/PI staining based flow cytometry (reference value: 3.99 to 5.35%); type: functional
[10] = tested on: HepG2; assay: Upregulation of RXRalpha expression in human HepG2 cells at 2 uM incubated for 2 to 12 hrs by Western blot analysis; type: functional, cell-based; conditions: time 2-12 hrs
Outline: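 HepG2 cells given 2.0 µM for the indicated times. RXRα, RARγ and Nur77 detected by western blot: RIPA lysis with protease and phosphatase inhibitors, 40-80 µg protein by SDS-PAGE, nitrocellulose, 5% milk block, primary antibody overnight, HRP secondary, chemiluminescence read-out.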

[11] = Toxicity in BALB/c mouse xenografted with human HepG2 cells assessed as effect on body weight at 10 to 20 mg/kg/day, ip administered for 15 days; type: organism-based; conditions: in vivo, 360 h, dose 10-20 mg/kg/day, time 15 day
Outline: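 Male Balb/c mice, 4 weeks old, injected subcutaneously in the flank with 5×10^6 HepG2 cells. At about 100 mm³, 15 mice randomized into vehicle, 10 and 20 mg/kg groups. Dosed i.p. once daily for 15 days. Tumour size and body weight measured daily; mice euthanized at the end.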

[12] = tested on: HepG2; assay: Induction of apoptosis in human HepG2 cells assessed as increase in cleaved PARP level pretreated with nuclear export inhibitor, LMB followed by incubation with compound for 12 hrs by western blot analysis; type: functional, cell-based
[13] = tested on: HepG2; assay: Induction of autophagy in human HepG2 cells assessed as increase in GFP-LC3 puncta formation at 2 uM after 6 hrs by fluorescence microscopic method; type: functional, cell-based
Outline: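 HepG2, or HepG2 and shNur77 HepG2, transfected with GFP-LC3, then given vehicle or 2.0 µM for 6 h; GFP-LC3 puncta visualised by fluorescence microscopy alongside phase-contrast images.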

[14] = tested on: HepG2; assay: Antitumor activity against human HepG2 cells xenografted in BALB/c mouse assessed as induction of autophagy by measuring increase in Beclin1 level in tumor tissue at 10 to 20 mg/kg/day, ip administered for 15 days by western blot analysis; type: functional, organism-based; conditions: dose 10-20 mg/kg/day, time 15.0 day; outline: as §1
[15] = tested on: HepG2; assay: Induction of endoplasmic reticulum stress in human HepG2 cells assessed as increase in bip expression at 2 uM measured after 1 to 4 hrs by Western blot analysis; type: functional, cell-based; conditions: time 1-4 hrs; outline: as §2

In the case of `COc1cccc2c(Nc3ccc4[nH]c(C(=O)N/N=C/c5ccc(SC)cc5)cc4c3)cc(C)nc12`, the Activity [1] is reported as “Active”, the Activity [2] is reported as “Active” and the Activity [3] is reported as 0%. The Activity [4] was “Active”, the Activity [5] was “Dose-dependent effect” and the Activity [6] was “Active”. The Activity [7] was “Active”, the IC50 [8] was over 20 µM and the Activity [9] was 13%. For the same molecule, the Activity [10] was “inactive”, the Activity [11] was “Non-Toxic” and the Activity [12] was “inactive”. The Activity [13] was “Active”, the Activity [14] was “Active” and the Activity [15] was “Active”.
